ChEMBL document CHEMBL1121378, “Lipophilic and hydrophilic esters of 4-acetyl-2-(2-hydroxyethyl)-5,6-bis(4-chlorophenyl)-2H-pyridazin-3-one as antihypertensive agents” (1980)

Tests used:
[1] = test system: Rattus norvegicus; test: Antihypertensive activity in spontaneously hypertensive rats was measured as average blood pressure at 100 mg/kg, po after 4 hours of postdose-1; No significant lowering of blood pressure; type: functional, organism-based; parameters: dose 100 mg/kg
Procedure, shortened: (§1)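 SHR model with two successive doses, designated dose 1 and dose 2. Group-average blood pressure in mmHg was recorded before dosing and at 4 h and 24 h after each dose. The route is oral unless marked intra-arterial or subcutaneous. A table footnote marks doses that gave no significant lowering at 4 or 24 h postdose.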

[2] = test system: Rattus norvegicus; test: Antihypertensive activity in spontaneously hypertensive rats was measured as average blood pressure at 100 mg/kg, p.o. after 24 hours of postdose-1; No significant lowering of blood pressure; type: functional, organism-based; parameters: dose 100 mg/kg; procedure, shortened: as §1
[3] = test system: Rattus norvegicus; test: Antihypertensive activity in spontaneously hypertensive rats was measured as average blood pressure at 15 mg/kg, p.o. after 4 hours of postdose-1; No significant lowering of blood pressure; type: functional, organism-based; parameters: dose 15 mg/kg; procedure, shortened: as §1
[4] = test system: Rattus norvegicus; test: Antihypertensive activity in spontaneously hypertensive rats was measured as average blood pressure at 15 mg/kg, po after 24 hours of postdose-1; No significant lowering of blood pressure; type: functional, organism-based; parameters: dose 15 mg/kg; procedure, shortened: as §1
[5] = test system: Rattus norvegicus; test: Antihypertensive activity in spontaneously hypertensive rats was measured as average blood pressure at 30 mg/kg, p.o. after 4 hours of postdose-1; type: functional; details: route oral; procedure, shortened: as §1
[6] = test system: Rattus norvegicus; test: Antihypertensive activity in spontaneously hypertensive rats was measured as average blood pressure at 30 mg/kg, po before predose; type: functional; procedure, shortened: as §1
[7] = test system: Rattus norvegicus; test: Antihypertensive activity in spontaneously hypertensive rats was measured as average blood pressure at 30 mg/kg, po after 24 hours of postdose-2; type: functional; procedure, shortened: as §1
[8] = test system: Rattus norvegicus; test: Antihypertensive activity in spontaneously hypertensive rats was measured as average blood pressure at 30 mg/kg, p.o. after 4 hours of postdose-2; type: functional; details: route oral; procedure, shortened: as §1
[9] = test system: Rattus norvegicus; test: Antihypertensive activity in spontaneously hypertensive rats was measured as average blood pressure at 30 mg/kg, p.o. after 24 hours of postdose-1; type: functional; details: route oral; procedure, shortened: as §1
[10] = test system: Rattus norvegicus; test: Antihypertensive activity in spontaneously hypertensive rats was measured as average blood pressure at 13 mg/kg, p.o. after 4 hours of postdose-2; type: functional; details: route oral; procedure, shortened: as §1
[11] = test system: Rattus norvegicus; test: Antihypertensive activity in spontaneously hypertensive rats was measured as average blood pressure at 13 mg/kg, p.o. after 4 hours of postdose-1; type: functional; details: route oral; procedure, shortened: as §1
[12] = test system: Rattus norvegicus; test: Antihypertensive activity in spontaneously hypertensive rats was measured as average blood pressure at 13 mg/kg, p.o. before predose; type: functional; details: route oral; procedure, shortened: as §1
[13] = test system: Rattus norvegicus; test: Antihypertensive activity in spontaneously hypertensive rats was measured as average blood pressure at 13 mg/kg, p.o. after 24 hours of postdose-2; type: functional; details: route oral; procedure, shortened: as §1
[14] = test system: Rattus norvegicus; test: Antihypertensive activity in spontaneously hypertensive rats was measured as average blood pressure at 13 mg/kg, po after 24 hours of postdose-1; type: functional; procedure, shortened: as §1
[15] = test system: Rattus norvegicus; test: Antihypertensive activity in spontaneously hypertensive rats was measured as average blood pressure at 100 mg/kg, p.o. after 24 hours of postdose-2; type: functional; details: route oral; procedure, shortened: as §1
[16] = test system: Rattus norvegicus; test: Antihypertensive activity in spontaneously hypertensive rats was measured as average blood pressure at 100 mg/kg, p.o. after 4 hours of postdose-1; type: functional; details: route oral; procedure, shortened: as §1
[17] = test system: Rattus norvegicus; test: Antihypertensive activity in spontaneously hypertensive rats was measured as average blood pressure at 100 mg/kg, p.o. after 4 hours of postdose-2; type: functional; details: route oral; procedure, shortened: as §1
[18] = test system: Rattus norvegicus; test: Antihypertensive activity in spontaneously hypertensive rats was measured as average blood pressure at 100 mg/kg, p.o. before predose; type: functional; details: route oral; procedure, shortened: as §1
[19] = test system: Rattus norvegicus; test: Antihypertensive activity in spontaneously hypertensive rats was measured as average blood pressure at 100 mg/kg, p.o. after 24 hours of postdose-1; type: functional; details: route oral; procedure, shortened: as §1
[20] = test system: Rattus norvegicus; test: Antihypertensive activity in spontaneously hypertensive rats was measured as average blood pressure at 14 mg/kg, p.o. after 24 hours of postdose-1; No significant lowering of blood pressure; type: functional, organism-based; parameters: dose 14 mg/kg; procedure, shortened: as §1
[21] = test system: Rattus norvegicus; test: Antihypertensive activity in spontaneously hypertensive rats was measured as average blood pressure at 14 mg/kg, p.o. after 4 hours of postdose-1; No significant lowering of blood pressure; type: functional, organism-based; parameters: dose 14 mg/kg; procedure, shortened: as §1

## CC(=O)c1c(-c2ccc(Cl)cc2)c(-c2ccc(Cl)cc2)nn(CCOC(=O)C(Cc2ccccc2)NC(=O)OCc2ccccc2)c1=O (stereo unspecified)
[1]
  BP: Not significant
[2]
  BP: Not significant

## CC(=O)c1c(-c2ccc(Cl)cc2)c(-c2ccc(Cl)cc2)nn(CCOC(=O)C(N)Cc2ccccc2)c1=O (stereo unspecified)
[3]
  BP: Not significant
[4]
  BP: Not significant

## CC(=O)c1c(-c2ccc(Cl)cc2)c(-c2ccc(Cl)cc2)nn(CCOC(=O)C(NC(=O)OCc2ccccc2)C2(/N=C(/N)N[N+](=O)[O-])CCC2)c1=O (stereo unspecified)
[1]
  BP: Not significant
[2]
  BP: Not significant

## CC(=O)c1c(-c2ccc(Cl)cc2)c(-c2ccc(Cl)cc2)nn(CCOC(=O)Cc2ccccc2)c1=O
[5]
  BP: 165 mmHg
[6]
  BP: 174 mmHg
[7]
  BP: 127 mmHg
[8]
  BP: 146 mmHg
[9]
  BP: 154 mmHg

## CSCCC(N)C(=O)OCCn1nc(-c2ccc(Cl)cc2)c(-c2ccc(Cl)cc2)c(C(C)=O)c1=O (stereo unspecified)
[3]
  BP: Not significant
[4]
  BP: Not significant

## CCC(=O)OCCn1nc(-c2ccc(Cl)cc2)c(-c2ccc(Cl)cc2)c(C(C)=O)c1=O
[5]
  BP: 133 mmHg
[6]
  BP: 181 mmHg
[7]
  BP: 168 mmHg
[8]
  BP: 129 mmHg
[9]
  BP: 136 mmHg

## CC(=O)c1c(-c2ccc(Cl)cc2)c(-c2ccc(Cl)cc2)nn(CCOC(=O)CNC(=O)OCc2ccccc2)c1=O
[1]
  BP: Not significant
[2]
  BP: Not significant

## CC(=O)c1c(-c2ccc(Cl)cc2)c(-c2ccc(Cl)cc2)nn(CCOC(=O)CCNC(=O)OCc2ccccc2)c1=O
[1]
  BP: Not significant
[2]
  BP: Not significant

## Br.CC(=O)c1c(-c2ccc(Cl)cc2)c(-c2ccc(Cl)cc2)nn(CCOC(=O)CN)c1=O
[10]
  BP: 145 mmHg
[11]
  BP: 177 mmHg
[12]
  BP: 182 mmHg
[13]
  BP: 170 mmHg
[14]
  BP: 154 mmHg

## C[C@](N)(Cc1ccc(O)c(O)c1)C(=O)O [METHYLDOPA]
[15]
  BP: 166 mmHg
[16]
  BP: 161 mmHg
[17]
  BP: 155 mmHg
[18]
  BP: 178 mmHg
[19]
  BP: 174 mmHg

## CC(=O)c1c(-c2ccc(Cl)cc2)c(-c2ccc(Cl)cc2)nn(CCOC(=O)CCN)c1=O.Cl
[10]
  BP: 195 mmHg
[11]
  BP: 210 mmHg
[12]
  BP: 215 mmHg
[13]
  BP: 209 mmHg
[14]
  BP: 215 mmHg

## CCCCCCCCCCCCCCCCCC(=O)OCCn1nc(-c2ccc(Cl)cc2)c(-c2ccc(Cl)cc2)c(C(C)=O)c1=O
[5]
  BP: 168 mmHg
[6]
  BP: 181 mmHg
[7]
  BP: 137 mmHg
[8]
  BP: 142 mmHg
[9]
  BP: 162 mmHg

## CC(=O)c1c(-c2ccc(Cl)cc2)c(-c2ccc(Cl)cc2)nn(CCOC(=O)C(NC(=O)OCc2ccccc2)C(C)C)c1=O (stereo unspecified)
[1]
  BP: Not significant
[2]
  BP: Not significant

## CC(=O)c1c(-c2ccc(Cl)cc2)c(-c2ccc(Cl)cc2)nn(CCOC(=O)c2ccccc2)c1=O
[5]
  BP: 116 mmHg
[6]
  BP: 173 mmHg
[7]
  BP: 130 mmHg
[8]
  BP: 136 mmHg
[9]
  BP: 139 mmHg

## CC(=O)c1c(-c2ccc(Cl)cc2)c(-c2ccc(Cl)cc2)nn(CCOC(=O)C(C)(C)C)c1=O
[5]
  BP: 200 mmHg
[6]
  BP: 205 mmHg
[7]
  BP: 205 mmHg
[8]
  BP: 158 mmHg
[9]
  BP: 202 mmHg

## CC(=O)c1c(-c2ccc(Cl)cc2)c(-c2ccc(Cl)cc2)nn(CCO)c1=O
[15]
  BP: 193 mmHg
[5]
  BP: 200 mmHg
[6]
  BP: 213 mmHg
[16]
  BP: 173 mmHg
[7]
  BP: 206 mmHg
[17]
  BP: 174 mmHg
[18]
  BP: 218 mmHg
[8]
  BP: 164 mmHg
[19]
  BP: 185 mmHg
[9]
  BP: 192 mmHg

## CC(=O)c1c(-c2ccc(Cl)cc2)c(-c2ccc(Cl)cc2)nn(CCOC(=O)C(N)C(C)C)c1=O (stereo unspecified)
[20]
  BP: Not significant
[21]
  BP: Not significant
